Data reported in ChEMBL document CHEMBL3352257, “In silico design of novel 2H-chromen-2-one derivatives as potent and selective MAO-B inhibitors” (Eur J Med Chem, 2015).

Legend:
Assay type in all cases: tissue-based
[1] = target: T1, Amine oxidase [flavin-containing] B (Rattus norvegicus, UniProt P19643); test: Inhibition of Sprague-Dawley rat MAO-B in brain mitochondrial homogenate assessed as 4-hydroxyquinoline by spectrophotometric method
T1 sequence (P19643 whole entry): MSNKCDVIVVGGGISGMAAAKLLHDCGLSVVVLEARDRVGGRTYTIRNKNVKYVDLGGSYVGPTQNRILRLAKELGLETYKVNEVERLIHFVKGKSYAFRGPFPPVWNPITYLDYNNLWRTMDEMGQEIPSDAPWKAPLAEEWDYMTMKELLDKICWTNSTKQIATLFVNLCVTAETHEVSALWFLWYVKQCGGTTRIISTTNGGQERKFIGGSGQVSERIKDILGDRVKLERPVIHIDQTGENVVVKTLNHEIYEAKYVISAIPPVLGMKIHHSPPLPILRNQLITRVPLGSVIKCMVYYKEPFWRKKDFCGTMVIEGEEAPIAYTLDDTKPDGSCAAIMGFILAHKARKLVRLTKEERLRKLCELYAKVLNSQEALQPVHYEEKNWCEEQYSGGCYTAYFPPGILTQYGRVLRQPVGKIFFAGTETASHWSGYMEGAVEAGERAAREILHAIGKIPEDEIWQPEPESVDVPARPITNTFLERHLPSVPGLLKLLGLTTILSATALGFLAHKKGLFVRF

[2] = target: T2, Amine oxidase [flavin-containing] A (Rattus norvegicus, UniProt P21396); test: Inhibition of Sprague-Dawley rat MAO-A in brain mitochondrial homogenate assessed as 4-hydroxyquinoline by spectrophotometric method
T2 sequence (P21396 whole entry): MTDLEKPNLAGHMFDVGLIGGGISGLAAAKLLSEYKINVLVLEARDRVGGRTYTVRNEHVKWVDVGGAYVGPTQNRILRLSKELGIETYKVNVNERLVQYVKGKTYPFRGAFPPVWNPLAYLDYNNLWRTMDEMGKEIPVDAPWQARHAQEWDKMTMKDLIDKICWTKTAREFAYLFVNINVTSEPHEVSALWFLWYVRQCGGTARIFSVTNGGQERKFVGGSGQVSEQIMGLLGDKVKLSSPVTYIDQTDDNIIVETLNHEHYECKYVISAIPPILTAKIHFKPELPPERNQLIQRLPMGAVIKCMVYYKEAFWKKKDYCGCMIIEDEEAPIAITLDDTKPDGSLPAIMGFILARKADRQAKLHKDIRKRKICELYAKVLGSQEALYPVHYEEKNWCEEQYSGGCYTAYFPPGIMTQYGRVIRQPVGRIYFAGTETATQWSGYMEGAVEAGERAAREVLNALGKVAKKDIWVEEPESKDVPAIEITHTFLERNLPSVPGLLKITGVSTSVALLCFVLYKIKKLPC
Summary of the method: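 The MAO-A source was a crude male Sprague-Dawley rat brain mitochondrial fraction (1 mg/mL), pretreated with (-)-L-deprenyl 250 nM. Compound in DMSO (final 5% v/v) was preincubated for 5 min, then kynuramine was added at 90 μM (KM). 4-Hydroxyquinoline formation was monitored at 314 nm for 5 min.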

[3] = target: T3, MAO-A (amine oxidase [flavin-containing] A) (Rattus norvegicus, UniProt P21396); test: Inhibition of Sprague-Dawley rat MAO-A in brain mitochondrial homogenate assessed as 4-hydroxyquinoline at 10 uM by spectrophotometric method
T3 sequence (P21396 whole entry): T2 sequence (P21396 whole entry)
Summary of the method: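 Crude mitochondrial fraction from male Sprague-Dawley rat brain (200-250 g) was used at 1 mg/mL and pretreated with (-)-L-deprenyl 250 nM to isolate MAO-A. Compound was given at 10 μM in DMSO (final 5% v/v) with a 5 min preincubation. Kynuramine was added at 90 μM (KM), and 4-hydroxyquinoline formation was read at 314 nm for 5 min. Values are means of 2-3 independent experiments.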

Structure (SMILES) | IC50 [1] [nM] | IC50 [2] [nM] | inhibition at 10 µM [3] [%]
O=c1cc(CCO)c2ccc(OCc3cccc(Cl)c3)cc2o1 | 7.41 | 4680 | –
O=C(CCl)Nc1cc(=O)oc2cc(OCc3cccc(Cl)c3)ccc12 | 398 | 5750 | –
N#CCCc1cc(=O)oc2cc(OCc3cccc(Cl)c3)ccc12 | 28.8 | – | 22
O=c1cc(CCBr)c2ccc(OCc3cccc(Cl)c3)cc2o1 | 32.4 | – | 22
NC(=O)CCc1cc(=O)oc2cc(OCc3cccc(Cl)c3)ccc12 | 15.1 | 4270 | –
O=C(O)c1cc(=O)oc2cc(OCc3cccc(Cl)c3)ccc12 | 100000 | – | –
O=C(O)COc1cc(=O)oc2cc(OCc3cccc(Cl)c3)ccc12 | 31600 | – | –
O=c1cc(CCN2CCCCC2)c2ccc(OCc3cccc(Cl)c3)cc2o1 | 3800 | – | 1
NC(=O)CNc1cc(=O)oc2cc(OCc3cccc(Cl)c3)ccc12 | 49 | 95.5 | –
O=c1cc(CCCl)c2ccc(OCc3cccc(Cl)c3)cc2o1 | 12.9 | – | 3
CCNC(=O)Nc1cc(=O)oc2cc(OCc3cccc(Cl)c3)ccc12 | 31600 | – | –
O=C(O)CCc1cc(=O)oc2cc(OCc3cccc(Cl)c3)ccc12 | 1200 | – | 13
